Sampled rows, rich in hits. Any-hit rate of the full collection: about 3.3%.
PMI act satM6P: activators of human phosphomannose isomerase at near-saturating mannose 6-phosphate. P34949. coupled PMI enzyme assay, resazurin fluorescence, 20 min; hits give high values; 1 = untreated enzyme, 0 = substrate-free blank. activation factor at 20 µM. 190,000 tested, 0.34% active. AID 1216;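 active = activation factor of 2 or more at 20 µM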
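assay system = human phosphomannose isomerase with PGI, G6PDH, diaphorase coupling enzymes | quantity = 15 ng/mL PMI | incubation = enzyme reaction with compound 20 min at room temperature | medium = HEPES pH 7.4 buffer with MgCl2 and Tween-20 | compound dosing = one concentration, 20 µM, in 1% DMSO | measured by = Diaphorase-driven resazurin-to-resorufin fluorescence, excitation 544, emission 590 nm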
ABCG2 inh: inhibitors of human ABCG2 transporter, ABCB1 counter-screen. Q9UNQ0. IgMXP3 cells, JC-1 efflux, flow cytometry. inhibition, % at 6.6 µM. 190,000 tested, 0.1% active. AID 1325;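 active = inhibition above 80%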;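 note: 0% = DMSO and 100% = nicardipine control wells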
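Measure – % inhibition of efflux relative to nicardipine and DMSO · Test system – ABCG2 IgMXP3 and barcoded ABCB1 CCRF-Adr cell mix · Control set – nicardipine as high control, DMSO as low control · Compound – one concentration, 6.6 µM final · Signal – flow cytometry of retained JC-1 fluorescence · Timing – 10 min exposure at 25 °C with rotation, no wash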
ROMK primary: human ROMK K+ channel modulation, primary screen; Tet-inducible ROMK, thallium flux fluorescence; actives lie on both sides; B-score at 10 µM; 130,000 tested, 2% active; AID 1918;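 active = signal ratio slope over the read window, or its plate-corrected B-score, at least 3 SD from the plate mean, either direction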;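 note: B-score of the F/F0 ratio slope over 7 to 12 s after thallium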
KCC2 mod: modulators of human KCC2 chloride dependent transport | Q9H2X9 | KCC2 cells, thallium flux FluoZin-2 fluorescence | B-score of Tl+ flux slope (higher = more flux/activation; lower = inhibition) at 10 µM | 190,000 tested, 2.2% active | AID 1456;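 active = thallium flux slope and its plate-corrected score both differing from the plate sample mean at a set confidence after two filtering rounds, in either direction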;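 note: slope of fluorescence scaled to starting intensity during 10 to 20 s after thallium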
Target sequence (Q9H2X9 whole entry, looked up): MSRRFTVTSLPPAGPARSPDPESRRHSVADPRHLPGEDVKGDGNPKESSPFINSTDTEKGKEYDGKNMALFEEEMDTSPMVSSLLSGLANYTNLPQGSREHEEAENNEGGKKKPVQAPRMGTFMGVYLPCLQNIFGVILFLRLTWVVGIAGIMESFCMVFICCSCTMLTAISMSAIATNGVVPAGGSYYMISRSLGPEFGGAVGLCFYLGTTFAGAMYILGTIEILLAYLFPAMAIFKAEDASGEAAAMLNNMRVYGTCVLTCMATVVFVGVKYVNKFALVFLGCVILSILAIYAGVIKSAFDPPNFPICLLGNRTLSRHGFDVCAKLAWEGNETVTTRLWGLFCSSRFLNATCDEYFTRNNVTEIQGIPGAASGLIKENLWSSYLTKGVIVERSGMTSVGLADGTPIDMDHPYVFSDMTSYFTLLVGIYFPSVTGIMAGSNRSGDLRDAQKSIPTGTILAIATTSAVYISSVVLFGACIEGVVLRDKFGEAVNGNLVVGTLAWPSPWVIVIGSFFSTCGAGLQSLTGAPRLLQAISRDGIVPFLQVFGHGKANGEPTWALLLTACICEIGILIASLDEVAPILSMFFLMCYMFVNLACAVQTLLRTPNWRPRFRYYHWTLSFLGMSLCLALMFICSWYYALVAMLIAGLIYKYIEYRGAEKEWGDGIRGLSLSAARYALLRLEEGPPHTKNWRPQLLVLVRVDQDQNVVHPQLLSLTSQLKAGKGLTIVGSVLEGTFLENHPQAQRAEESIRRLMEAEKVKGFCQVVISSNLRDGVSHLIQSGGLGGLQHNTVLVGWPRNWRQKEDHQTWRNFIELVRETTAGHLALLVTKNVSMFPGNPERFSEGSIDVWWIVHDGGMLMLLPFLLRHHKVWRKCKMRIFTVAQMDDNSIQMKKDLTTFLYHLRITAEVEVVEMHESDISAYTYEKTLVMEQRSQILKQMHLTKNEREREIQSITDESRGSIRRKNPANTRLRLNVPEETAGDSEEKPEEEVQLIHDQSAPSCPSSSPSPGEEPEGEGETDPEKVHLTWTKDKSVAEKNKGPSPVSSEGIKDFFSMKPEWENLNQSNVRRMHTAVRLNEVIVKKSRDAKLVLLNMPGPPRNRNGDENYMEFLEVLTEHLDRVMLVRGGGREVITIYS
PMI act: phosphomannose isomerase (human) activation. P34949. purified human PMI, coupled resazurin fluorescence, 20 min; hits give high values; 1 = vehicle control, 0 substrate-free wells. activation factor at 20 µM. 190,000 tested, 0.005% active. AID 1214;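 active = activation factor of 2 or more at 20 µM, relative to plate controls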
ABCB1 inh: inhibitors of human ABCB1 transporter, ABCG2 counter-screen; AID 1326; inhibition, % at 6.6 µM; 190,000 tested, 0.067% active; CCRF-Adr cells, JC-1 efflux, flow cytometry; in the data active = inhibition above about 40%;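 note: 0% = vehicle and 100% = reference inhibitor; higher value means more JC-1 retained so stronger ABCB1 efflux block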
KCC2 sec1: KCC2 (human) modulation, secondary assay. shares compounds with KCC2 mod. HEK293-KCC2, thallium flux, FluoZin2 fluorescence; hits give high values. normalised thallium flux (F/F0 slope) at 10 µM. 3,700 tested, 15% active;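 active = thallium flux slope above the same plate's solvent-only control mean plus 3 SD; inconclusive = the two replicate wells disagree; inactive = no significant difference from solvent-only control wells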
KCC2 bumet counter: bumetanide-insensitive thallium flux in KCC2 cells with ouabain, counter-screen; shares compounds with KCC2 mod; HEK293-KCC2 + bumetanide/ouabain, thallium flux FluoZin2; hits give high values; normalized thallium flux at 10 µM; 3,700 tested, 49% active;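 active = thallium entry rate above the same plate's blocked-transporter control wells by more than 3 SD; inconclusive = the two repeat wells disagree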;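 note: raw slope of fluorescence over initial fluorescence between 10 and 20 s after thallium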
KCC2 secondary2: confirmation of human KCC2 transport modulators. shares compounds with KCC2 mod. HEK293-KCC2, thallium flux FluoZin2 fluorescence; actives lie on both sides; F/F0 rise rate, 10–20 s post-thallium. normalized thallium flux at 10 µM. 3,700 tested, 23% active. AID 1715;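 active = thallium flux slope more than 3 SD above or below the plate's solvent-only control mean, mostly below; inconclusive = the two repeat wells disagreed; inactive = no significant shift from solvent-only controls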;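 note: raw slope with 0.1% DMSO as baseline and bumetanide as block control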
HEK counter1: counter-screen for KCC2 modulators: effect in parental HEK293 cells; thallium flux FluoZin2, ouabain; baseline-ratio fluorescence slope, 10–20 s after thallium; thallium flux rate (normalised fluorescence) at 10 µM; shares compounds with KCC2 mod; 3,700 tested, 46% active; AID 1716;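 active = thallium flux rate significantly above the same plate's solvent-only control wells, beyond their mean plus 3 SD; inconclusive = the two replicate wells gave conflicting results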
KCC2 retest ouab: KCC2 (human) modulation, ouabain retest | HEK293-KCC2, thallium flux FluoZin2 fluorescence; bidirectional: low = inhibitor, high = activator | 3,700 tested, 48% active | shares compounds with KCC2 mod | AID 1717 | raw Tl+ flux slope (below DMSO = inhibition, above = activation) at 10 µM;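 active = thallium flux slope beyond 3 SD from same-plate DMSO control mean in most replicates, usually higher, sometimes lower; inconclusive = repeat tests gave conflicting results; inactive = no significant difference from controls in most replicates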;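 note: slope of initial-normalized fluorescence between seconds 10 and 20 after thallium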
HEK293 Tl flux2: parental HEK flux effect, counter-screen 2 | 3,700 tested, 33% active | shares compounds with KCC2 mod | HEK293 parental, thallium flux FluoZin-2 fluorescence slope | thallium flux slope at 10 µM;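 active = thallium flux slope above the same plate's solvent-control mean plus 3 SD in both duplicate wells; inconclusive = duplicate wells that disagreed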;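 note: run without ouabain in cells lacking the KCC2 cotransporter; slope of fluorescence scaled to its starting value between 10 and 20 s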
* hit, by the source's call; u = inconclusive; x = no result shown.

SMILES	PMI act satM6P	ABCG2 inh	ROMK primary	KCC2 mod	PMI act	ABCB1 inh	KCC2 sec1	KCC2 bumet counter	KCC2 secondary2	HEK counter1	KCC2 retest ouab	HEK293 Tl flux2
CC(C)(C)c1ccc(SCCc2cccnc2)cc1	x	x	x	-0.327	x	x	x	x	x	x	x	x
O=C(NC(=S)NCC1CCCO1)c1ccc(Br)o1 (configuration not stated)	1	-3.9	-0.462	50.7*	1	-0.6	0.00813	0.0493*	0.0447*	0.0374*	0.0435*	0.032*
CCOc1cccc(-c2cc(-c3n[nH]c(=S)n3CC)c3ccccc3n2)c1	1.1	-0.6	1.75	x	1.1	-0.3	0.00894	0.0724*	0.0306	0.0152*	u	u
O=C(O)c1cc(-c2cccc(Cl)c2)nc2nc(N3CCCCC3)sc12	1.1	-5.6	0.636	-4.21*	1.1	-1.5	0.009	0.00581	0.0336	0.00753	0.0167*	0.0105
CCCOc1ccc(/C=N/NC(=O)c2ccc(Cn3cc([N+](=O)[O-])cn3)o2)cc1	1.1	13.5	0.103	-0.841	1	1.0	x	x	x	x	x	x
O=C(COC(=O)CNC(=O)c1sc2ccccc2c1Cl)Nc1c(Cl)cc(Cl)cc1Cl	0.9	2.0	x	-0.483	1	-0.1	x	x	x	x	x	x
CC(C)(C)c1cc(CCC(=O)NNC(=S)NC(=O)c2ccccc2)cc(C(C)(C)C)c1O	1.4	-2.1	0.832	53.8*	1	0.0	0.0334*	0.105*	0.0357	0.0906*	0.0822*	0.0199*
CCOCCn1c(CN2CCC(C)CC2)nc2c1c(=O)n(C)c(=O)n2C	0.8	-1.0	-0.162	0.0914	0.9	0.2	x	x	x	x	x	x
N#C/C(=C\c1cccc(O)c1)c1nc2ccccc2o1	x	x	x	-2.04	x	x	x	x	x	x	x	x
O=C(N/N=C/c1ccc([N+](=O)[O-])o1)c1sc2ccccc2c1Cl	x	x	x	16.8*	x	x	0.0185*	0.102*	0.0333	0.0192*	0.0537*	0.0118*
CCOC(=O)/C=c1\s/c(=C\c2ccccc2C)c(=O)n1CC(=O)NCc1ccc2c(c1)OCO2	1	18.0	x	-2.08	0.9	0.6	x	x	x	x	x	x
CC(/C=N/NC(=O)c1cc(-c2cccn2C)n[nH]1)=C\c1ccccc1	x	x	x	-0.252	x	x	x	x	x	x	x	x
Cn1c(=O)c2c(nc(SCC(=O)NCc3ccco3)n2C)n(C)c1=O	1	3.0	0.372	5.08*	1	0.9	0.0066	0.00366	0.032	0.00735	0.0183	0.00973
O=C(Nc1nnc(-c2ccc(F)cc2)o1)c1cccc([N+](=O)[O-])c1	1.2	4.9	-1.65	48.1*	1.2	-0.3	0.0329*	0.0902*	0.0437*	u	0.0722*	0.0229*
Cc1cccc(Cc2cnc(N3C(=N)SC(C)C3=O)s2)c1 (configuration not stated)	0.9	3.6	2.38	6.03*	0.9	0.6	0.0166*	0.0684*	0.0348	0.0291*	0.0404*	0.0139*
S=C(Nc1ccc(Cl)cc1Cl)NC1CCN(Cc2ccccc2)CC1	1	26.3	x	-3.75*	0.9	0.4	0.00741	u	0.0288	0.00789	0.021*	u
S=c1[nH]c(-c2ccccc2)cn1/N=C/c1cccc2ccccc12	1	-1.3	2.05	57.8*	1	-0.6	0.00792	0.0792*	0.0774*	0.0778*	0.0863*	0.0698*
COC(=O)C1=C(C)N(C2CCCCC2)C(=O)C1	1	0.4	x	6.24*	1	0.3	0.00699	0.0068	0.0288	0.00698	0.0189	0.00903
CCOC(=O)C1(CCSC)NC(c2ccco2)C2C(=O)N(C)C(=O)C21 (configuration not stated)	1	-0.8	0.58	-0.174	1.2	0.0	x	x	x	x	x	x
CCCCN1CCc2c([nH]c3c(C)cccc23)C1=O	1	-0.5	0.217	-0.787	1	-0.1	x	x	x	x	x	x
CCOC(=O)C1=C(C)Nc2nnnn2C1c1cccnc1 (configuration not stated)	1	7.8	x	x	1	-0.1	0.0066	0.00402	0.0276	0.00742	0.0179	0.0102
Cc1cccc(Nc2n[nH]c(=S)s2)c1C	1.3	0.5	x	-5.27*	0.9	-0.1	0.00568	0.00679	0.0174*	0.00724	0.00736*	u
COC(=O)n1c(=S)oc2cc(Cl)ccc21	1	-0.2	x	3.03*	0.8	-0.1	0.0183*	0.0232*	0.0353	0.0154*	0.0291*	0.0123
COC(=O)C1=C(C(=O)OC)C(c2cc(Cl)ccc2O)c2sc(=O)[nH]c2S1 (configuration not stated)	0.7	2.2	x	-4.44*	1	0.4	0.00747	0.00415	u	u	0.0138*	u
O=C(CNC(=O)c1cccc(F)c1)OCC(=O)N1CCCCC1	1.1	17.7	x	0.445	1.1	-0.8	x	x	x	x	x	x
COc1ccc(/C=C/C(=O)NC(=S)NNC(=O)c2cccs2)cc1	1.3	-2.9	1.39	11.5*	1.2	-0.7	0.00793	0.0234*	0.0377	0.022*	0.0365*	0.0215*
COc1ccc(-c2cc(CNC(=O)CN(C)Cc3ccccc3)on2)cc1	1	6.3	x	x	0.9	0.8	0.00576	0.00485	0.0235*	0.00683	0.0134*	0.00941
Fc1ccccc1COc1ccc2ccccc2c1CNc1nn[nH]n1	1	0.2	-0.278	-5.93*	1.1	-0.3	0.00587	0.00428	0.0198*	u	0.00866*	u
COCCOC(=O)C1=C(C)NC(=O)NC1c1cn(-c2ccccc2)nc1-c1cccs1 (configuration not stated)	0.9	22.3	0.00718	0.46	1.1	0.9	x	x	x	x	x	x
